Active and inactive are the calls of the source. The rule behind the calls is not given here.
What was measured:
[1] = tested on: Escherichia coli; assay: Antibacterial activity against Escherichia coli; type: functional, organism-based
[2] = tested on: Bacillus subtilis; assay: Antibacterial activity against Bacillus subtilis; type: functional, organism-based
[3] = tested on: Micrococcus luteus; assay: Antibacterial activity against Micrococcus luteus; type: functional, organism-based
[4] = tested on: HCT-116; assay: Antiproliferative activity against human HCT116 cells after 72 hrs by MTT assay; type: functional, cell-based; settings: for IC50: HCT-116, 72 h
Summary of the method: (§1)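 Tetrazolium colorimetric proliferation assay in HCT-116 (colon carcinoma), PC-3 (prostate) and MCF-7 (breast) cells grown in DMEM with 10% fetal calf serum plus penicillin, streptomycin and fungizone. After 24 h growth, cells were treated with compounds from 100 μM to 10 nM, given in DMSO at 1% to 3% final. MTS was added at 72 h and absorbance was read at 490 nm against untreated cells. IC50 was determined from separate duplicate experiments.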

[5] = tested on: MCF7; assay: Antiproliferative activity against human MCF7 cells after 72 hrs by MTT assay; type: functional, cell-based; summary of the method: as §1
[6] = tested on: PC-3; assay: Antiproliferative activity against human PC3 cells after 72 hrs by MTT assay; type: functional, cell-based; summary of the method: as §1
[7] = Inhibition of hyaluronidase (unknown origin); design: species or system Homo sapiens

Structure (SMILES)	Activity [1]	Activity [2]	Activity [3]	IC50 [4] [µM]	IC50 ([5]; MCF7, 72 h) [µM]	IC50 ([6]; PC-3, 72 h) [µM]	Activity [5]	Activity [6]	Activity [4]	IC50 [7] [µM]
C=C(C(=O)O)[C@H]1C[C@@H](CCCCCC)OC1=O	inactive	inactive	inactive	18	–	–	–	–	–	–
C=C1C(=O)O[C@@H]2[C@H]1C(=O)O[C@@H]2CCCCCC	inactive	inactive	inactive	7.1	4	6.4	–	–	–	–
CCCCCC[C@H]1OC(=O)[C@@H]2[C@H]1OC(=O)[C@]21CCC=C[C@H]1/C=C/[C@@H]1O[C@H](C)C[C@@H]1O	inactive	inactive	inactive	–	–	–	inactive	inactive	inactive	300
CC1(C)[C@@H](O[C@H]2O[C@H](C(=O)O)[C@@H](O)[C@H](O)[C@H]2O[C@@H]2O[C@H](C(=O)O)[C@@H](O)[C@H](O)[C@H]2O)CC[C@]2(C)[C@H]3C(=O)C=C4[C@@H]5C[C@@](C)(C(=O)O)CC[C@]5(C)CC[C@@]4(C)[C@]3(C)CC[C@@H]12 [GLYCYRRHIZIN]	–	–	–	–	–	–	–	–	–	320

From ChEMBL document CHEMBL4130514, “Sporothriolide-Related Compounds from the Fungus Hypoxylon monticulosum CLL-205 Isolated from a Sphaerocladina Sponge from the Tahiti Coast” (J Nat Prod, 2017)
